Measurements taken from ChEMBL document CHEMBL4002644, “Discovery of GBT440, an Orally Bioavailable R-State Stabilizer of Sickle Cell Hemoglobin” (ACS Med Chem Lett, 2017).

How the values were obtained:
Cytochrome P450 3A4 [1] = target: T1, Cytochrome P450 3A4 (Homo sapiens, UniProt P08684); experiment: Inhibition of CYP3A4 using in human liver microsomes using testosterone as substrate after 5 to 15 mins; assay type: ADME
Summary of the method: (§1)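 CYP3A4 inhibition was measured in pooled human liver microsomes using an isozyme-specific probe substrate: midazolam for line 1 and testosterone for line 2.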

Cytochrome P450 2C19 [2] = target: T2, Cytochrome P450 2C19 (Homo sapiens, UniProt P33261); experiment: Inhibition of CYP2C19 in human liver microsomes using S-Mephentoin as substrate after 5 to 15 mins; assay type: ADME
T2 sequence (P33261 whole entry): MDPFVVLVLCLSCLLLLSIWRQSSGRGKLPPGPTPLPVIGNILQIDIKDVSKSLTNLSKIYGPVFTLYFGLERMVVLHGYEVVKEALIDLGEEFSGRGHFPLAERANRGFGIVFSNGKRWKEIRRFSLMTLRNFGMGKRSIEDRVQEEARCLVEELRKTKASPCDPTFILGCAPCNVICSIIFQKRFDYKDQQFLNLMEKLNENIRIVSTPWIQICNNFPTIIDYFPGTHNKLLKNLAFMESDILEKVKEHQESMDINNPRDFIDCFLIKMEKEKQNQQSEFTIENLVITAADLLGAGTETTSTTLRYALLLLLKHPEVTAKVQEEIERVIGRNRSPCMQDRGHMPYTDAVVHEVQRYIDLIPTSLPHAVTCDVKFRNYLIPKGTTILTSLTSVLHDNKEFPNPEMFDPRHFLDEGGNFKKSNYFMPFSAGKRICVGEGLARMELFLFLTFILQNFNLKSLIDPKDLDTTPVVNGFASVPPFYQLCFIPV
Summary of the method: (§2)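 Pooled human liver microsomes were incubated with isozyme-specific probe substrates: S-mephenytoin for CYP2C19 and bufuralol for CYP2D6.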

[3] = Half life in monkey blood; assay type: ADME, tissue-based, Macaca mulatta; conditions: rhesus monkey
Homo sapiens = organism: Homo sapiens; experiment: Induction of R-state stabilization of sickle cell Hb betaGlu6Val mutant purified from sickle cell patient assessed as inhibition of KH2PO4-induced polymerization by measuring change from baseline of delay time for onset of polymerization at 75 uM preincubated for 1 hr followed by deoxygenation for …; design: scale not given: the % may be the effect or the level left
[4] = Oral bioavailability in Sprague-Dawley rat at 7.2 to 120 mg/kg by LC-MS/MS analysis; assay type: ADME, organism-based; conditions: in vivo
[5] = Oral bioavailability in monkey; assay type: ADME, organism-based, Macaca mulatta; conditions: rhesus monkey, in vivo
[6] = Oral bioavailability in dog; assay type: ADME, organism-based, Canis lupus familiaris; conditions: in vivo
Cytochrome P450 2C8 = target: T3, Cytochrome P450 2C8 (Homo sapiens, UniProt P10632); experiment: Inhibition of CYP2C8 in human liver microsomes using paclitaxel as substrate after 5 to 15 mins; assay type: ADME
T3 sequence (P10632 whole entry): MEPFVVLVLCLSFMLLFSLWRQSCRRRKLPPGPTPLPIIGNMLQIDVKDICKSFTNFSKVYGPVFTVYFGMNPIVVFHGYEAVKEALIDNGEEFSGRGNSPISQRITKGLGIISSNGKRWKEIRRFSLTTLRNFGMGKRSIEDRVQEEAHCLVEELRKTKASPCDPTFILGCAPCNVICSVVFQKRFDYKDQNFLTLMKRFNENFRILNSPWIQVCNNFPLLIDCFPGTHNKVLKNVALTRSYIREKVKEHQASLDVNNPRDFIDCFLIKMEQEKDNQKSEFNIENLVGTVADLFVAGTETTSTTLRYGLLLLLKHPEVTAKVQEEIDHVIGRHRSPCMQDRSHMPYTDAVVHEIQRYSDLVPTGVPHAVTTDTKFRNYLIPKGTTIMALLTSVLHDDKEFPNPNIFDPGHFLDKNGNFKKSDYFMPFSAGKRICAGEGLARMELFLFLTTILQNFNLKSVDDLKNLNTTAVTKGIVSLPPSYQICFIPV

[7] = Half life in Sprague-Dawley rat plasma at 7.2 to 120 mg/kg, po by LC-MS/MS analysis; assay type: ADME, organism-based
Blood = experiment: Half life in Sprague-Dawley rat blood at 7.2 to 120 mg/kg, po by LC-MS/MS analysis; assay type: ADME, organism-based; conditions: in vivo
[8] = Ratio of drug level in Sprague-Dawley rat RBC to plasma at 7.2 to 120 mg/kg, po by LC-MS/MS analysis; assay type: ADME, organism-based; conditions: red blood cells (RBC) / plasma
Rattus norvegicus = experiment: Dose normalized AUC (0 to infinity) in Sprague-Dawley rat at 7.2 to 120 mg/kg, po by LC-MS/MS analysis; assay type: ADME, organism-based; conditions: in vivo
Summary of the method: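 Rat oral PK: AUC(0–∞) divided by the oral dose, expressed as (ng·h/mL)/(mg/kg).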

Cytochrome P450 2D6 = Cytochrome P450 2D6 (Homo sapiens, UniProt P10635); experiment: Inhibition of CYP2D6 in human liver microsomes using bufuralol as substrate after 5 to 15 mins; assay type: ADME; summary of the method: as §2
Cytochrome P450 2D6, sequence (P10635 whole entry): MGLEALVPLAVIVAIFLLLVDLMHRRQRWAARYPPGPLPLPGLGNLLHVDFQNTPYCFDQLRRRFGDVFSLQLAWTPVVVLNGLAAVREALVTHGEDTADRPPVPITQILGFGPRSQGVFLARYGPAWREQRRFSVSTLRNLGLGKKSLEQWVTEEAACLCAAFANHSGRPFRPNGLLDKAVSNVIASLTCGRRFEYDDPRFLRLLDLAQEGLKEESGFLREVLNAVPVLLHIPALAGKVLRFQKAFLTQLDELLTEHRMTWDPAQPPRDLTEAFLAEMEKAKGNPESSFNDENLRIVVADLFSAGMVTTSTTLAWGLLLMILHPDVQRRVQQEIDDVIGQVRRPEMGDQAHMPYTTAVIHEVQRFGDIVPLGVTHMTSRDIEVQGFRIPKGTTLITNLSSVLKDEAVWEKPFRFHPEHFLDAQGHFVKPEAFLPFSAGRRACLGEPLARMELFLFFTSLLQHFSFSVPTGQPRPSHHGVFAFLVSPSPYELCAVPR

Cytochrome P450 2C9 = Cytochrome P450 2C9 (Homo sapiens, UniProt P11712); experiment: Inhibition of CYP2C9 in human liver microsomes using tolbutamide as substrate after 5 to 15 mins
Cytochrome P450 2C9, sequence (P11712 whole entry): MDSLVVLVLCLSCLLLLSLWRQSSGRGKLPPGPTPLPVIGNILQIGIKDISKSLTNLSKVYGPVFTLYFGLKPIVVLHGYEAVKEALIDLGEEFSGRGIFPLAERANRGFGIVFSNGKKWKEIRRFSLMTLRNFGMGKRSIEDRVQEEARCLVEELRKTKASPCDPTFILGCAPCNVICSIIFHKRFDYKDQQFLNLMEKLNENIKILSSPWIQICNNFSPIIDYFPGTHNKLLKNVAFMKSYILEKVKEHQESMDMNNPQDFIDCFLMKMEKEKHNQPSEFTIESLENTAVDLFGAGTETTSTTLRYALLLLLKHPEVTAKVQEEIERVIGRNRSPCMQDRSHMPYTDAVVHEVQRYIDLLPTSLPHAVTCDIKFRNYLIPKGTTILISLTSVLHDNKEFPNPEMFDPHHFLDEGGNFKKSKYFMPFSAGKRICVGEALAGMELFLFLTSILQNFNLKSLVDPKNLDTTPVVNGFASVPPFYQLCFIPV

Cytochrome P450 1A2 = target: T4, Cytochrome P450 1A2 (Homo sapiens, UniProt P05177); experiment: Inhibition of CYP1A2 in human liver microsomes using phenacetin as substrate after 5 to 15 mins; assay type: ADME
T4 sequence (P05177 whole entry): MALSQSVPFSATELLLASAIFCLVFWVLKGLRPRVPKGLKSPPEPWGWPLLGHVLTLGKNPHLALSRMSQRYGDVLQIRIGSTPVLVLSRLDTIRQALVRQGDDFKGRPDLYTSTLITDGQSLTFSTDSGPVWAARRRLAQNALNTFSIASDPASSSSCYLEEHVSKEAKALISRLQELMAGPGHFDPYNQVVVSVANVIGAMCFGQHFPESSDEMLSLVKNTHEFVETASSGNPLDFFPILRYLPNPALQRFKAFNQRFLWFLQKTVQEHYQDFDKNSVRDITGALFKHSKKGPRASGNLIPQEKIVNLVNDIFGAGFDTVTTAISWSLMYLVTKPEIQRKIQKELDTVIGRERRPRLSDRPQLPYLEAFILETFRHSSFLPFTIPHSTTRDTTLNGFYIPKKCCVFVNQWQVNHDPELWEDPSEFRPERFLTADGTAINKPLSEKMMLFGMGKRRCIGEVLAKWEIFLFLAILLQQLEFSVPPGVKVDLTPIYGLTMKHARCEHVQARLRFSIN
Summary of the method: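 Pooled human liver microsomes incubated with phenacetin as the CYP1A2-specific probe substrate across a range of test-compound concentrations. IC50 derived from inhibition of probe metabolism.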

Cytochrome P450 3A4 [9] = target: T1, Cytochrome P450 3A4; experiment: Time dependent inhibition of CYP3A4 using in human liver microsomes using midazolam as substrate; assay type: ADME
[10] = Half life in dog blood; assay type: ADME, tissue-based, Canis lupus familiaris
Cytochrome P450 3A4 [11] = target: T1, Cytochrome P450 3A4; experiment: Inhibition of CYP3A4 using in human liver microsomes using midazolam as substrate after 5 to 15 mins; assay type: ADME; summary of the method: as §1
Cytochrome P450 3A4 [12] = target: T1, Cytochrome P450 3A4; experiment: Time dependent inhibition of CYP3A4 using in human liver microsomes using testosterone as substrate; assay type: ADME
Cytochrome P450 2C19 [13] = target: T2, Cytochrome P450 2C19; experiment: Time dependent inhibition of CYP2C19 in human liver microsomes using S-Mephentoin as substrate; assay type: ADME
[14] = test system: Hemoglobin HbA (Homo sapiens), P69905+P68871 [E7V]; experiment: Induction of R-state stabilization of Hb betaGlu6Val mutant in sickle disease patient purified HbS/HbA mixture assessed as change from baseline of partial pressure of O2 at which HbS is 50% saturated with O2 at 500 uM preincubated for 45 mins followed by oxygenation for 10 mins and subsequent deoxygenation by hemoximetry relative to control
Summary of the method: (§3)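 Oxygen equilibrium curves were run on a Hemox Analyzer using Hb purified from sickle disease blood (an HbA/HbS mixture) at 25 μM. Compound was tested at 30 μM, or at 500 μM where noted. The read-out was the % change from baseline in the pO2 at which HbS is 50% saturated (Δp50).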

[15] = test system: Hemoglobin HbA (Homo sapiens), P69905+P68871 [E7V]; experiment: Induction of R-state stabilization of Hb betaGlu6Val mutant in sickle cell disease transfused human whole blood assessed as change from baseline of partial pressure of O2 at which HbS is 50% saturated with O2 at 1 mM preincubated for 45 mins followed by 20 mins oxygenation/deoxygenation cycle by hemoximetry relative to control
Summary of the method: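 Whole blood from transfused SCD subjects, at 20% hematocrit (Hb 1 mM), was run with compound at 1 mM. Oxygen equilibrium curves were measured by hemoximetry. The value is the % change from baseline in the pO2 giving 50% O2 saturation (Δp50).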

[16] = test system: Hemoglobin HbA (Homo sapiens), P69905+P68871 [E7V]; experiment: Induction of R-state stabilization of Hb betaGlu6Val mutant in sickle disease patient purified HbS/HbA mixture assessed as change from baseline of partial pressure of O2 at which HbS is 50% saturated with O2 at 30 uM preincubated for 45 mins followed by oxygenation for 10 mins and subsequent deoxygenation by hemoximetry relative to control; summary of the method: as §3
[17] = Half life in monkey plasma; assay type: ADME, cell-free, Macaca mulatta; conditions: rhesus monkey
[18] = Half life in dog plasma; assay type: ADME, cell-free, Canis lupus familiaris

T1 sequence (P08684 whole entry): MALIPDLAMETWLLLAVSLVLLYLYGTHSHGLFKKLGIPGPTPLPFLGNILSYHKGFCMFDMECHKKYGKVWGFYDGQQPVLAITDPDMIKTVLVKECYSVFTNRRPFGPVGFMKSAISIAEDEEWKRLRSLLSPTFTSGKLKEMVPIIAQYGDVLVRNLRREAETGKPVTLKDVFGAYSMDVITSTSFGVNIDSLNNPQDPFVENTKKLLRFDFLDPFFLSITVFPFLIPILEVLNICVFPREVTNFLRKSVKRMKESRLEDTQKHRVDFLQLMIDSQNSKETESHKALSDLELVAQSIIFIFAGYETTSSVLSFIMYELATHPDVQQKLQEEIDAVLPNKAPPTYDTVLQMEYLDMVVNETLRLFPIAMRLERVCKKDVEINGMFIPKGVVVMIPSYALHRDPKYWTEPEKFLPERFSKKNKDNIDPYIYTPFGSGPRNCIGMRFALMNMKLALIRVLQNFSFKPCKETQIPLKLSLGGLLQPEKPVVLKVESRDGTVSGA

In the case of CC(C)n1nccc1-c1ncccc1COc1cccc(O)c1C=O [VOXELOTOR], the IC50 (Cytochrome P450 3A4 [1]) is reported as 12.5 µM, the IC50 (Cytochrome P450 2C19 [2]) is reported as 20 µM and the half-life [3] is reported as 20 h. For the same compound, the Activity (Homo sapiens) was 206%, the bioavailability [4] was 60% and the bioavailability [5] was 36%. For the same compound, the bioavailability [6] was 37%, the IC50 (Cytochrome P450 2C8) was 7.9 µM and the half-life [7] was 20 h. The t1/2 (Blood) was 19.1 h, the Kp [8] was 150 and the AUC/dose (Rattus norvegicus) was 326806 ng·h/mL/mg/kg. It also gave an IC50 (Cytochrome P450 2D6) of 148 µM, an IC50 (Cytochrome P450 2C9) of 8.5 µM and an IC50 (Cytochrome P450 1A2) of 58.6 µM. The TDI (Cytochrome P450 3A4 [9]) was “Not Active”, the half-life [10] was 20 h and the IC50 (Cytochrome P450 3A4 [11]) was 81.9 µM. The TDI (Cytochrome P450 3A4 [12]) was “Not Active”, the TDI (Cytochrome P450 2C19 [13]) was “Not Active” and the Activity [14] was 2.6%. It also gave an Activity [15] of 79.8%, an Activity [16] of 72.1% and a half-life [17] of 20 h. For the same compound, the half-life [18] was 20 h.
